The list is not random: actives were taken first. Their share in the collection is about 5.7%.
CSC inhib = cancer stem cell viability inhibitors, primary screen, luminescence; cancer stem cell-like cells viability; inhibition, % at 7.5 µM; 1.1% of 300,000 active; AID 2717, 2010; in the data active = inhibition above about 75%; inconclusive = no clear call, values can overlap the other calls; tested in HMLE shEcad cells
SKKanGAS inh = S. pyogenes SKKanGAS growth inhibitors in kanamycin, primary screen, streptokinase expression inhibitor project, SKKanGAS strain, BacTiter-Glo luminescence; 6 h; inhibition, % at 7.5 µM; 1.3% of 300,000 active;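 active = mean replicate score, as percent of positive control median, at least 50; inconclusive = mean below 50 but one replicate at or above 50; inactive = mean and every replicate below 50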;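 also: strain carries kanamycin resistance gene driven by streptokinase promoter and grows in 40 µg/ml kanamycin; loss of luminescence reflects streptokinase promoter inhibition or plain growth inhibition; 0% = median of DMSO wells and 100% = positive control at its reference dose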
T cruzi repl = inhibitors of intracellular T. cruzi growth, primary screen, luminescence, NIH3T3 host cells; T. cruzi beta-gal in NIH3T3, 90 h; inhibition, % (concentration not given with the values); 1.4% of 300,000 active; AID 1885, 2009;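 active = mean inhibition across valid replicates above about 55%, limit read from the data; inconclusive = mean below that limit but half or more replicates reach it; inactive = mean below it, under half of replicates reach it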;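 also: signal also drops with host cell toxicity which is not excluded here; 0% = plate median of DMSO wells and 100% = zero luminescence signal; higher percent means less beta-gal luminescence so fewer parasites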
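compound dosing = single 50 nL compound addition per well in DMSO | material = NIH/3T3 host cells with β-galactosidase reporter T. cruzi | input = 5,000 host fibroblasts per well | timing = ≥90 h infection period, 3 h prior cell attachment | read-out basis = percent inhibition of parasite-derived β-gal signal | detection = GalScreen β-gal luminescence, detergent lysis, 60 min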
Mdm2 MdmX PPI = inhibitors of human Mdm2-MdmX association, primary screen, cell-based, luminescence, split luciferase, SaOS-2, uHTS; Protein Mdm4 (Homo sapiens) + E3 ubiquitin-protein ligase Mdm2 (Homo sapiens), …; SaOS-2 split-luciferase Mdm2/MdmX complementation; inhibition, % at 8 µM; 3% of 330,000 active; AID 485346, 2010;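 active = inhibition of at least 50% at 8 µM in the primary screen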
Target sequence (O15151 whole entry, looked up): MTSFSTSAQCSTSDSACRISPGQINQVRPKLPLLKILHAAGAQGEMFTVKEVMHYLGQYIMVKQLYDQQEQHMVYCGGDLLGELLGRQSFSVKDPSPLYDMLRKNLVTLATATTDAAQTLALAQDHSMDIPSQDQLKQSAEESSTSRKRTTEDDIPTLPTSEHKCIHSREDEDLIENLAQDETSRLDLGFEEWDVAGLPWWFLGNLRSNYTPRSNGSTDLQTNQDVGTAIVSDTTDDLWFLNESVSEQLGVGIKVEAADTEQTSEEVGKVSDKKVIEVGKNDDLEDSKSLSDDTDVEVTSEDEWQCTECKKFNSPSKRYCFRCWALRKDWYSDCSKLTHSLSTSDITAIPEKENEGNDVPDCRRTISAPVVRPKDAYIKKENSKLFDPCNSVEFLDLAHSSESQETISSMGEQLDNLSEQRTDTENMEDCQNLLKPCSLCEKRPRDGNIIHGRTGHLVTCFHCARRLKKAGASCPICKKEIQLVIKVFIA
Target sequence (Q00987 whole entry, looked up): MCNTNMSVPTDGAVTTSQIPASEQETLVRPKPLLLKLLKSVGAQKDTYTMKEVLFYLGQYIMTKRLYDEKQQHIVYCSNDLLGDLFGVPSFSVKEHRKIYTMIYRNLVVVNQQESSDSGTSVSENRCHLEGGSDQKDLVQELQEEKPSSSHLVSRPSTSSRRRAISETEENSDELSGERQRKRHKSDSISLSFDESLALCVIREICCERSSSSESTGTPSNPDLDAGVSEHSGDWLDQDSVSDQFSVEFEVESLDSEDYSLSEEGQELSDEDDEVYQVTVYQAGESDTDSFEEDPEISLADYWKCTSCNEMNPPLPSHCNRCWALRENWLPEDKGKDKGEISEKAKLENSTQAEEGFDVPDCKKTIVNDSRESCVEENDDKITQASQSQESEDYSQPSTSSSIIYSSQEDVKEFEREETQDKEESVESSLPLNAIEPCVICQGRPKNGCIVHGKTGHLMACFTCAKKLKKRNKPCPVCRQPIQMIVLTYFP
Beta cell apopt = inhibitors of cytokine-induced beta cell apoptosis, primary screen, luminescence. INS-1E cytokine-induced death, ATP luminescence, 48 h; percent of positive-control rescue, neutral wells zero. protection from apoptosis, % (no concentration beside the values). 0.8% of 300,000 active. AID 435005, 2010;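 active = Every replicate reaches about 75%, or at least half do and their mean reaches it too, limit read from the data; inconclusive = At least half of replicates reach the limit but their mean does not; inactive = Under half of replicates reach the limit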;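 also: 0% = cytokine-treated negative control wells and 100% = positive control rescue; higher means more ATP so stronger rescue from cytokine killing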
Calb FLC = C. albicans growth inhibition with fluconazole, primary screen, CaCi-2 strain, Alamar Blue fluorescence. C. albicans CaCi-2 (fluconazole-resistant clinical isolate) + fluconazole, 48 h. growth inhibition, % (concentration not given with the values). 0.57% of 300,000 active. AID 1979, 2009;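 active = growth inhibition above about 58% in most replicates, limit read from the data, passing the limit was not always enough; inconclusive = exactly half the replicates above a set limit; inactive = most replicates below a set limit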;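 also: all wells also contain fluconazole at 8 µg/ml as a sub-toxic cotreatment; 0% = median of DMSO wells and 100% = median of geldanamycin control wells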
Starred values were filed as active, the others as inactive.

`CCOc1cc(/C=C(\C#N)c2nc3ccccc3[nH]2)ccc1OC(C)C(=O)O` (configuration not stated) gave CSC inhib -11, SKKanGAS inh 5, T cruzi repl 9, Mdm2 MdmX PPI 16, Beta cell apopt -7 and Calb FLC -2.
Screening CCN(CC)S(=O)(=O)c1ccc(NN=C2CCN(C)CC2)c([N+](=O)[O-])c1 returned CSC inhib 47, SKKanGAS inh 7, T cruzi repl 58*, Mdm2 MdmX PPI -11, Beta cell apopt -1 and Calb FLC -26.
Screening Cc1c(C(=O)Nc2cccc([N+](=O)[O-])c2)csc1-c1ccccc1 returned CSC inhib 14, SKKanGAS inh -4, T cruzi repl 60*, Mdm2 MdmX PPI 45, Beta cell apopt 3 and Calb FLC -11.
For CN1CCN(S(=O)(=O)c2ccc(N3CCc4ccccc4C3)nc2)CC1 the results were CSC inhib -4, SKKanGAS inh -2, T cruzi repl 5, Mdm2 MdmX PPI 11, Beta cell apopt -2 and Calb FLC 17.
`Cc1ccc(S(=O)(=O)N2c3ccccc3-c3c(ssc3=S)C2(C)C)cc1` gave CSC inhib -5, SKKanGAS inh 0, T cruzi repl 55*, Mdm2 MdmX PPI 5, Beta cell apopt -11 and Calb FLC -8.
Screening O=c1c2ccccc2ncn1-c1ccc([N+](=O)[O-])cc1[N+](=O)[O-] returned CSC inhib 24, SKKanGAS inh 3, T cruzi repl 63*, Mdm2 MdmX PPI 15 and Beta cell apopt 20.
For CCOC(=O)c1c(NC(=O)c2ccco2)sc2c1CCCC2 the results were CSC inhib 7, SKKanGAS inh -4, T cruzi repl -1, Mdm2 MdmX PPI 10, Beta cell apopt 1 and Calb FLC 5.
COc1ccc(NC(=O)CSc2nc3nc(-c4cccs4)cc(C(F)(F)F)c3c(=O)[nH]2)c(OC)c1 was read as CSC inhib 14, SKKanGAS inh 54*, T cruzi repl -22, Mdm2 MdmX PPI 1, Beta cell apopt -3 and Calb FLC 1.
Cc1nc(N2CCC(C)CC2)c2c(C)c(C(=O)Nc3ccccc3C(F)(F)F)sc2n1 was read as CSC inhib 44, SKKanGAS inh 58*, T cruzi repl 53, Mdm2 MdmX PPI 7, Beta cell apopt 1 and Calb FLC -3.
For O=C(Nc1nc(-c2ccc(-c3ccccc3)cc2)cs1)C1CCCO1 (configuration not stated) the results were CSC inhib 9, SKKanGAS inh 64*, T cruzi repl 2, Mdm2 MdmX PPI 12, Beta cell apopt 5 and Calb FLC 0.
COc1cc(S(=O)(=O)Nc2cccc(C)c2)ccc1NC(=O)c1ccncc1 was read as CSC inhib 44, SKKanGAS inh 4, T cruzi repl 12, Mdm2 MdmX PPI 8, Beta cell apopt 2 and Calb FLC -3.
`O=C(CNC(=O)c1ccccn1)N=Nc1c(O)[nH]c2ccccc12` gave SKKanGAS inh 12, T cruzi repl 3, Mdm2 MdmX PPI -3, Beta cell apopt 3 and Calb FLC 16.
For CCOC(=O)c1cnc2ccc(OCC)cc2c1NCCCN1CCOCC1 the results were CSC inhib -10, SKKanGAS inh 9, T cruzi repl 38, Mdm2 MdmX PPI 3, Beta cell apopt 20 and Calb FLC 5.
COC(=O)[C@@]1(Cc2ccc(F)cc2)[C@H]2c3cc(C(=O)N4CCCC4)n(Cc4ccc(C(F)(F)F)nc4)c3C[C@H]2CN1C(=O)c1ccccc1 was read as CSC inhib 12, SKKanGAS inh 18, T cruzi repl 34, Mdm2 MdmX PPI 8, Beta cell apopt -5 and Calb FLC 15.
CCN(CC)CCCN1C(=O)CSC1c1ccc([N+](=O)[O-])cc1 (configuration not stated) was read as CSC inhib 3, SKKanGAS inh -14, T cruzi repl 9, Mdm2 MdmX PPI 14, Beta cell apopt -6 and Calb FLC -12.
For COc1ccc(C(=O)CC(=O)C(=O)Nc2ccccc2C(F)(F)F)cc1 the results were CSC inhib 3, SKKanGAS inh 85*, T cruzi repl 5, Mdm2 MdmX PPI 17, Beta cell apopt 16 and Calb FLC -14.
NC(=O)c1ccc(Nc2nnc(-c3ccc(O)cc3)c3ccccc23)cc1 was read as CSC inhib 2, SKKanGAS inh 26, T cruzi repl -17, Mdm2 MdmX PPI -8, Beta cell apopt -3 and Calb FLC 85*.
Cc1ccc(O)c(/C=N/NC(=O)c2[nH]ncc2Br)c1 was read as CSC inhib 17, SKKanGAS inh 3, T cruzi repl -13, Mdm2 MdmX PPI -19, Beta cell apopt 84* and Calb FLC -6.
Screening CC(=O)n1cc([C@H]2C=C(C(=O)N3CCN(Cc4ccccc4)CC3)O[C@@H](OCc3ccc(CO)cc3)C2)c2ccccc21 returned CSC inhib 2, SKKanGAS inh 25, T cruzi repl 68*, Mdm2 MdmX PPI 30, Beta cell apopt 18 and Calb FLC -1.
COC(=O)C1=CN(c2ccc(OC)cc2)C=C(C(=O)OC)C1c1ccc([N+](=O)[O-])cc1 was read as CSC inhib 6, SKKanGAS inh 1, T cruzi repl 60*, Mdm2 MdmX PPI 10, Beta cell apopt 15 and Calb FLC 1.
N#CC1=C(SCC(=O)NC2CC2)NC(=O)C(C#N)C12CCCCC2 (configuration not stated) was read as CSC inhib -3, SKKanGAS inh -1, T cruzi repl 2, Mdm2 MdmX PPI -18, Beta cell apopt -5 and Calb FLC -10.
`O=C(CCc1nnc2ccc(N3CCC4(CC3)OCCO4)nn12)Nc1ccc(F)cc1` gave CSC inhib -12, SKKanGAS inh 0, T cruzi repl 0, Mdm2 MdmX PPI 8, Beta cell apopt -2 and Calb FLC -3.
For Fc1ccc(N/N=C/c2ccncc2)c(F)c1 the results were CSC inhib 90*, SKKanGAS inh 0, T cruzi repl 30, Mdm2 MdmX PPI -42, Beta cell apopt 3 and Calb FLC inconclusive.
Oc1ccc(N2CCN(Cc3ccc(OCCCN4CCCCC4)cc3)CC2)cc1 was read as CSC inhib -8, SKKanGAS inh 24, T cruzi repl 69*, Mdm2 MdmX PPI 6, Beta cell apopt 1 and Calb FLC 11.
Cc1nn(C(C)C)c(C)c1CN1CCCC(CCC(=O)NCc2ccccc2F)C1 (configuration not stated) was read as CSC inhib -13, SKKanGAS inh 0, T cruzi repl 58*, Mdm2 MdmX PPI 2, Beta cell apopt -2 and Calb FLC -17.

Compound activity as filed in PubChem BioAssay.
